Measured values from ChEMBL document CHEMBL1141219, “Chemoenzymatic synthesis of a series of 4-substituted glutamate analogues and pharmacological characterization at human glutamate transporters subtypes 1-3” (J Med Chem, 2005).

Legend:
Format in all cases: functional, cell-based
[1] = target: Excitatory amino acid transporter 1 (Homo sapiens) (UniProt P43003); test: Binding affinity to human EAAT1 expressed in HEK293 cells in FMP (FLPR) assay
In short: (§1)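 HEK293 cells stably expressing the human transporter, seeded on poly-D-lysine plates in DMEM with 10% dialyzed FBS and G-418 for 16–24 h. Cells washed in Krebs buffer (pH 7.4), then loaded with FMP dye for 30 min at 37 °C. Read at room temperature, excitation 530 nm and emission 560 nm, for up to 1 min after substrate addition. Non-substrate inhibitors were preincubated and tested against 30 μM Glu. Seven-concentration curves from maximal responses, duplicate, at least three times.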

[2] = target: Excitatory amino acid transporter 2 (Homo sapiens) (UniProt P43004); test: Binding affinity to human EAAT2 expressed in HEK293 cells in FMP (FLPR) assay; in short: as §1
Sequence of Excitatory amino acid transporter 2 (Homo sapiens) (P43004 whole entry): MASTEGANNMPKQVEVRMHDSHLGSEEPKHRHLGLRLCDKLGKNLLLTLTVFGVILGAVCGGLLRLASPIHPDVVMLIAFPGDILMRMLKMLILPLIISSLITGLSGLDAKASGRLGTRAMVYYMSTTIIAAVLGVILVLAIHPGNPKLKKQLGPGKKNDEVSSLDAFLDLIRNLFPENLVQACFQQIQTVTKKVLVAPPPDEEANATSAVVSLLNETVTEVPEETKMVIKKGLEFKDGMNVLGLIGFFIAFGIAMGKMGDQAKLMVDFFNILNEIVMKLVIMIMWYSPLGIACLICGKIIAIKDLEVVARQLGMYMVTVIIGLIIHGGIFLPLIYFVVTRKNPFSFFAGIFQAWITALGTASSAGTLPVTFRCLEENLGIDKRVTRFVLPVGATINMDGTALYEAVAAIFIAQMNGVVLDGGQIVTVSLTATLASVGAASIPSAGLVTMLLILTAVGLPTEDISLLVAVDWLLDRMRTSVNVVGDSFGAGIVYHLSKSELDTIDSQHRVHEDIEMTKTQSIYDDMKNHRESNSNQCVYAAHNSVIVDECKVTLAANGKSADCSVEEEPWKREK

[3] = target: T1, Excitatory amino acid transporter 3 (Homo sapiens) (UniProt P43005); test: Binding affinity to human EAAT3 expressed in HEK293 cells in FMP (FLPR) assay; in short: as §1
T1 sequence (whole entry): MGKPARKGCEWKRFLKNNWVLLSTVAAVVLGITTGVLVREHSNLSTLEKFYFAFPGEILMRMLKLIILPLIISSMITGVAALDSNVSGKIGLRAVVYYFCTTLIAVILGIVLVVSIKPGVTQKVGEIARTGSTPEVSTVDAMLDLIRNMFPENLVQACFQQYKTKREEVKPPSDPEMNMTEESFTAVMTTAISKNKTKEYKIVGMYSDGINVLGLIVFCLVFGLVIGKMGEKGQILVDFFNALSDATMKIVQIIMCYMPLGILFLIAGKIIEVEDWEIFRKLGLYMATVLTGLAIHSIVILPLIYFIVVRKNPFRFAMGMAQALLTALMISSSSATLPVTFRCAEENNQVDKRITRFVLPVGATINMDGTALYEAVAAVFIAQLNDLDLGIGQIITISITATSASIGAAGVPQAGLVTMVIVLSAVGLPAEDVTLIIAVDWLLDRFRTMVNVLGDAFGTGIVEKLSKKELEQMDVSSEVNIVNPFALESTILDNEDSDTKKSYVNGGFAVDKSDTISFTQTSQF

Sequence of Excitatory amino acid transporter 1 (Homo sapiens) (P43003 whole entry): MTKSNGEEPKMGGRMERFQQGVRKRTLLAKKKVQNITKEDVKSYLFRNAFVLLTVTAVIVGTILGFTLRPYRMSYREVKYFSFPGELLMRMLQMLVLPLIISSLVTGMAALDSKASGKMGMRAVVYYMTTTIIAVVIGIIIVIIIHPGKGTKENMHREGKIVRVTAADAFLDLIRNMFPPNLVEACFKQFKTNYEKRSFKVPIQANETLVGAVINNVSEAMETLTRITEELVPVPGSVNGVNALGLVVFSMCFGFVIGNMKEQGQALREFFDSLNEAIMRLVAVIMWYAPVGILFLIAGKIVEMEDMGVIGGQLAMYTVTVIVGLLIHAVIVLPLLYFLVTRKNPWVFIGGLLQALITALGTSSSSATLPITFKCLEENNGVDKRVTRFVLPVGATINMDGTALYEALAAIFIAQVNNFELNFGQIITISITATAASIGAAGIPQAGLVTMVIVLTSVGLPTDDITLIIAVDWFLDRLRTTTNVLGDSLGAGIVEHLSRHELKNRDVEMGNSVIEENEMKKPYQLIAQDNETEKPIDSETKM

N[C@@H](C[C@@H](O)C(=O)O)C(=O)O
pKm [1]: 3 | pKm [2]: 3 | pKm [3]: 3

N[C@@H](CCC(=O)O)C(=O)O
pKm [1]: 5.04 | pKm [2]: 4.69 | pKm [3]: 4.61

N[C@@H](C[C@H](O)C(=O)O)C(=O)O
pKm [1]: 4.06 | pKm [2]: 4.21 | pKm [3]: 4.16

C[C@H](C[C@H](N)C(=O)O)C(=O)O
pKm [1]: 4.92
